From ChEMBL document CHEMBL1146547, “Bulbinelonesides A-E, phenylanthraquinone glycosides from the roots of Bulbinella floribunda” (J Nat Prod, 2003) come the findings set out here.

Assay [1] in a line: Cytotoxicity against human HPC by MTT assay. A digest of the protocol: (§1)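 Cells were grown in DMEM with 10% heat-inactivated FBS and penicillin/streptomycin under humidified 5% CO2. HPC came from premolar pulp explants and were used at passages 5–10. Cells were trypsinized, seeded at 6 × 10^3 to 1.2 × 10^4, incubated 24 h, washed with PBS, then exposed to compound for 24 h. MTT (0.2 mg/mL, 4 h) was added, cells were lysed in DMSO, and A540 was read. LD50 was taken from the dose-response curve.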
On the technique in general: Tetrazolium dyes change colour on reduction, which living cells bring about.

For assay [2], the system named is HSC-2. The assay can be described thus: Cytotoxicity against human HSC2 cells by MTT assay. In kind it is functional, cell-based. A digest of the protocol:
as §1

Structures are written as SMILES. Values after ≈ are worked out from the molar mass of the structure shown.

In the case of `CC(=O)c1c(O[C@@H]2O[C@H](CO)[C@@H](O)[C@H](O)[C@H]2O)cc(O)c(-c2c(C)cc(O)c3c2C(=O)c2cccc(O)c2C3=O)c1O` [BULBINELONESIDE D], the IC50 in assay [1] and in assay [2] was over 120 µg/mL each time.

`COc1cc([C@@H]2c3cc4c(cc3[C@@H](O[C@@H]3O[C@@H]5CO[C@@H](C)O[C@H]5[C@H](O)[C@H]3O)[C@H]3COC(=O)[C@H]23)OCO4)cc(OC)c1O` [ETOPOSIDE]: the IC50 in assay [1] was over 120 µg/mL; in assay [2], 24 µg/mL (≈ 40.8 µM).

Turning to `CC(=O)c1c(O[C@@H]2OC[C@@H](O)[C@H](O[C@@H]3O[C@H](CO)[C@@H](O)[C@H](O)[C@H]3O)[C@H]2O)cc(O)c(-c2c(C)cc(O)c3c2C(=O)c2cccc(O)c2C3=O)c1O` [BULBINELONESIDE E], the IC50 in assay [1] and in assay [2] was over 120 µg/mL throughout.

Turning to `CC(=O)c1c(O)cc(O[C@@H]2OC[C@@H](O)[C@H](O)[C@H]2O)c(-c2c(C)cc(O)c3c2C(=O)c2cccc(O)c2C3=O)c1O` [BULBINELONESIDE B], the values for the IC50 in assay [1] and in assay [2] were over 120 µg/mL and 56 µg/mL (≈ 101 µM), respectively.

As for `COc1cc(O)c(C(C)=O)c(O)c1-c1c(C)cc(O)c2c1C(=O)c1cccc(O)c1C2=O`, the IC50 in assay [1] was determined as 57 µg/mL (≈ 131 µM); in assay [2] it was 25 µg/mL (≈ 57.6 µM).

As to `COc1cc(O[C@@H]2O[C@H](CO)[C@@H](O)[C@H](O)[C@H]2O)c(-c2c(C)cc(O)c3c2C(=O)c2cccc(O)c2C3=O)c(O)c1C(C)=O` [BULBINELONESIDE A], the IC50 is over 120 µg/mL in assay [1] and 36 µg/mL (≈ 60.3 µM) in assay [2].

In the case of `COc1cc(O)c(-c2c(C)cc(O)c3c2C(=O)c2cccc(O)c2C3=O)c(O)c1C(C)=O` [KNIPHOLONE], the IC50 was over 120 µg/mL in assay [1] and 33 µg/mL (≈ 76 µM) in assay [2].

For `CC(=O)c1c(O[C@@H]2OC[C@@H](O)[C@H](O)[C@H]2O)cc(O)c(-c2c(C)cc(O)c3c2C(=O)c2cccc(O)c2C3=O)c1O` [BULBINELONESIDE C], the IC50 in assay [1] and in assay [2] was over 120 µg/mL each time.

Usually IC50 stands for the concentration that gives 50% inhibition. The low end stands for greater potency in that assay, the high end for weaker potency in that assay.
